ChEMBL document CHEMBL1121936, “Apyrogenic, adjuvant-active N-acetylmuramyl-dipeptides” (1982)
“And” between values parts separate entries of the source, which are not always exact repeats. Equal entries are not always repeated.

Assays:
Assay type in all cases: functional
[1] = system: Oryctolagus cuniculus; experiment: Febrile responses of compound was measured in rabbit after iv injection at the dose of 1 mg/kg
How it was run: (§1)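 Rabbits (strain HYL A, 3–3.5 kg), three per specimen, per French/European pharmacopoeia. Compound dissolved in pyrogen-free isotonic saline and given iv, first at 1 mg/kg. Rectal temperature recorded continuously and automatically. A specimen was judged nonpyrogenic if no rabbit rose above 0.5 °C; such specimens then went on to 3, 5 and 10 mg/kg. ΔT reported per rabbit, with the mean.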

[2] = system: Oryctolagus cuniculus; experiment: Febrile responses of compound was measured in rabbit after iv injection at the dose of 3 mg/kg; how it was run: as §1
[3] = system: Oryctolagus cuniculus; experiment: Febrile responses of compound was measured in rabbit after iv injection at the dose of 5 mg/kg; how it was run: as §1
[4] = system: Mus musculus; experiment: Adjuvant activity was measured after sc administration in phosphate buffer saline (PBS) to mice with BSA and expressed as primary response
How it was run: (§2)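 Female Swiss mice, 5–6 weeks old. BSA antigen given sc in PBS: 0.5 mg to prime, then 0.1 mg one month later as boost. Glycopeptide (0.1 mg) given with the priming injection. Sera pooled on day 21 for the primary titer; on day 37 sera titrated individually for the secondary titer. Titer is log of highest serum dilution agglutinating BSA-coated sheep RBC (passive hemagglutination). Student's t test vs controls.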

[5] = system: Mus musculus; experiment: Adjuvant activity was measured after sc administration in phosphate buffer saline (PBS) to mice with BSA and expressed as secondary response; how it was run: as §2
[6] = system: Klebsiella pneumoniae; experiment: Protective activity against Klebsiella pneumoniae was measured as difference between the percentage of survivors in treated group and its respective control group; design: concentration or dose not given beside the values
How it was run: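 Mice, 24 per group. Compound given iv at 100 μg on day 0; on day +1, intramuscular challenge with 10^4 K. pneumoniae. Mortality followed from day 1 to day 15. Protection is the percentage of survivors in the treated group minus that in its control group at day +15.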

[7] = system: Klebsiella pneumoniae; experiment: Protective activity against Klebsiella pneumoniae was measured as number of survivors to the number of total animals used; 10/24
[8] = system: Oryctolagus cuniculus; experiment: Febrile responses of compound was measured in rabbit after iv injection at the dose of 10 mg/kg; how it was run: as §1
[9] = system: Klebsiella pneumoniae; experiment: Protective activity against Klebsiella pneumoniae was measured as number of survivors to the number of total animals used; 0/24
[10] = system: Klebsiella pneumoniae; experiment: Protective activity against Klebsiella pneumoniae was measured as number of survivors to the number of total animals used; 16/24
[11] = system: Klebsiella pneumoniae; experiment: Protective activity against Klebsiella pneumoniae was measured as number of survivors to the number of total animals used; 7/24
[12] = system: Klebsiella pneumoniae; experiment: Protective activity against Klebsiella pneumoniae was measured as number of survivors to the number of total animals used; 3/24
[13] = system: Klebsiella pneumoniae; experiment: Protective activity against Klebsiella pneumoniae was measured as number of survivors to the number of total animals used; 4/24
[14] = system: Klebsiella pneumoniae; experiment: Protective activity against Klebsiella pneumoniae was measured as number of survivors to the number of total animals used; 8/24
[15] = system: Klebsiella pneumoniae; experiment: Protective activity against Klebsiella pneumoniae was measured as number of survivors to the number of total animals used;15/24

SMILES | Primary response [4] | Secondary response [5] | Delta T [1] [°C] | Delta T [2] [°C] | Protection [6] [%] | Delta T [8] | also measured
COC(=O)CC[C@H](NC(=O)[C@H](C)NC(=O)[C@@H](C)OC1C(O)C(CO)OC(O)C1NC(C)=O)C(=O)OC (stereo partly specified) | – | – | – | – | – | – | Delta T ([1]; 1 mg/kg): 0.33 °C and 0.13 °C; Delta T ([2]; 3 mg/kg): 0.4 °C and 0.17 °C; Delta T ([3]; 5 mg/kg): 1.1 °C and 0.9 °C
CC(=O)NC1C(O)OC(CO)C(O)C1O[C@H](C)C(=O)N[C@@H](C)C(=O)N[C@@H](CCC(N)=O)C(=O)O (stereo partly specified) | 2.97 | 7.35 | 0.03 | 0.9 | – | – | –
CCCCCOC(=O)[C@H](CCC(N)=O)NC(=O)[C@H](C)NC(=O)[C@@H](C)OC1C(O)C(CO)OC(O)C1NC(C)=O (stereo partly specified) | 1.64 | 7.8 | 0.1 | 0.03 | 37 | 0.13 °C | Survivors [7]: 10 N/total
CC(=O)NC1C(O)OC(CO)C(O)C1O[C@H](C)C(=O)N[C@@H](C)C(=O)N[C@@H](CCC(=O)O)C(=O)O (stereo partly specified) | – | – | – | 0.8 | – | – | Delta T ([1]; 1 mg/kg): 0.37 °C and 0.5 °C
CCOC(=O)[C@H](CCC(N)=O)NC(=O)[C@H](C)NC(=O)[C@@H](C)OC1C(O)C(CO)OC(O)C1NC(C)=O (stereo partly specified) | 4.64 | 9.53 | 0.23 | 0.03 | 0 | – | Survivors [9]: 0 N/total; Delta T ([8]; 10 mg/kg): 0.47 °C and 0.32 °C
CC(=O)NC1C(O)OC(CO)C(O)C1O[C@H](C)C(=O)N[C@@H](C)C(=O)N[C@@H](CCC(N)=O)C(N)=O (stereo partly specified) | – | – | 0.1 | 0.2 | – | – | Delta T [3]: 0.67 °C
CCCCOC(=O)[C@H](CCC(N)=O)NC(=O)[C@H](C)NC(=O)[C@@H](C)OC1C(O)C(CO)OC(O)C1NC(C)=O (stereo partly specified) | 4.21 | 8.43 | 0.03 | 0.26 | 63 | 0.3 °C | Survivors [10]: 16 N/total
CCCOC(=O)[C@H](CCC(N)=O)NC(=O)[C@H](C)NC(=O)[C@@H](C)OC1C(O)C(CO)OC(O)C1NC(C)=O (stereo partly specified) | 4.64 | 9.52 | 0.2 | 0.43 | 25 | 0.07 degrees C | Survivors [11]: 7 N/total
COC(=O)[C@H](CCC(N)=O)NC(=O)[C@H](C)NC(=O)[C@@H](C)OC1C(O)C(CO)OC(O)C1NC(C)=O (stereo partly specified) | 3.85 | 8.72 | 0.1 | 0.23 | 8 | 0.1 °C | Survivors [12]: 3 N/total
CCCCCCCCCCOC(=O)[C@H](CCC(N)=O)NC(=O)[C@H](C)NC(=O)[C@@H](C)OC1C(O)C(CO)OC(O)C1NC(C)=O (stereo partly specified) | 3.64 | 9.1 | 0.2 | 0.17 | 12 | 0.23 °C | Survivors [13]: 4 N/total
CCCCCCOC(=O)[C@H](CCC(N)=O)NC(=O)[C@H](C)NC(=O)[C@@H](C)OC1C(O)C(CO)OC(O)C1NC(C)=O (stereo partly specified) | 2.75 | 7.71 | 0.13 | 0.2 | 29 | 0.13 °C | Survivors [14]: 8 N/total
CC(=O)N[C@H]1C(O)O[C@H](CO)[C@@H](O)[C@@H]1O[C@H](C)C(=O)N[C@@H](C)C(=O)N[C@H](CCC(=O)O)C(N)=O (stereo partly specified) [MURAMYL DIPEPTIDE] | 3.64 | 8.34 | 0.76 | – | 58 | – | Survivors [15]: 15 N/total
